16 molecules from ChEMBL document CHEMBL1143506, “Antimalarial activity of 2,4,6-trisubstituted pyrimidines” (Bioorg Med Chem Lett, 2005) can be followed below.

Each structure is given as a SMILES string. In brackets after ≈: the same amount, converted by molar mass.

This assay concerns Plasmodium falciparum. Nature of the assay: Minimum inhibitory concentration against schizont maturation of Plasmodium falciparum NF54 ring stage after 40 h. Type of assay: functional. The procedure, abridged: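 P. falciparum NF-54 culture kept in RPMI-1640 with 25 mM HEPES, 1% D-glucose, 0.23% sodium bicarbonate, 10% heat-inactivated human serum. Sorbitol-synchronized rings (~1% parasitaemia, 3% hematocrit). Compounds at 0.25–50 µg/mL in duplicate wells, 37 °C, candle jar, 36–40 h. Giemsa smears scored microscopically; MIC is the lowest concentration blocking full maturation to schizonts. Pyrimethamine served as reference.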

`Clc1ccc(-c2cc(-c3ccncc3)nc(N3CCOCC3)n2)cc1` came in with an MIC of 10 µg/mL (≈ 28.3 µM).
Then `CSc1ccc(-c2cc(-c3ccncc3)nc(N3CCOCC3)n2)cc1`, with 10 µg/mL (≈ 27.4 µM).
The result for `c1ccc(-c2cc(-c3ccncc3)nc(N3CCOCC3)n2)cc1` reads 2 µg/mL (≈ 6.28 µM).
For the molecule `Cc1ccc(-c2cc(-c3ccncc3)nc(N3CCOCC3)n2)cc1C`, inhibition of growth (MIC) required 1 µg/mL (≈ 2.89 µM).
The result for `COc1cccc(-c2cc(-c3ccncc3)nc(N3CCOCC3)n2)c1` reads 2 µg/mL (≈ 5.74 µM).
The molecule `Cc1ccc(-c2cc(-c3ccncc3)nc(N3CCOCC3)n2)cc1` showed an MIC of 10 µg/mL (≈ 30.1 µM).
Then `COc1cc(OC)c(-c2cc(-c3ccncc3)nc(N3CCOCC3)n2)cc1OC`, with 0.5 µg/mL (≈ 1.22 µM); and `COc1ccc(-c2cc(-c3ccncc3)nc(N3CCOCC3)n2)cc1`, with 2 µg/mL (≈ 5.74 µM); and `COc1ccc(OC)c(-c2cc(-c3ccncc3)nc(N3CCOCC3)n2)c1`, with 1 µg/mL (≈ 2.64 µM).
Then `CCc1nc(N)nc(N)c1-c1ccc(Cl)cc1` [PYRIMETHAMINE], with 10 µg/mL (≈ 40.2 µM); and `COc1cc(OC)cc(-c2cc(-c3ccncc3)nc(N3CCOCC3)n2)c1`, with 2 µg/mL (≈ 5.28 µM).
The molecule `O=[N+]([O-])c1cccc(-c2cc(-c3ccncc3)nc(N3CCOCC3)n2)c1` gave an MIC of 1 µg/mL (≈ 2.75 µM).
The result for `COc1cccc(-c2cc(-c3ccncc3)nc(N3CCOCC3)n2)c1OC` reads 1 µg/mL (≈ 2.64 µM); that for `c1csc(-c2cc(-c3ccncc3)nc(N3CCOCC3)n2)c1`, 1 µg/mL (≈ 3.08 µM); that for `COc1cc(-c2cc(-c3ccncc3)nc(N3CCOCC3)n2)cc(OC)c1OC`, 10 µg/mL (≈ 24.5 µM).
In turn, `COc1ccc(-c2cc(-c3ccncc3)nc(N3CCOCC3)n2)c2ccccc12` displayed an MIC of 1 µg/mL (≈ 2.51 µM).

As usually defined, the MIC is the lowest concentration found to suppress growth.
